The term IC50 denotes the concentration needed to halve the response being measured.

In one experiment the test system is NCI-H226. In words: Cytotoxicity against human NCI-H226 cells assessed as reduction in cell viability by MTT assay. In kind it is cell-based. In outline: (§1)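 Cells cultured in MEM or RPMI1640 with 10% FBS, 37 °C, 5% CO₂. After compound exposure, 5 µg/ml MTT in MEM for 2 h at 37 °C, then solubilized overnight at 37 °C (40% DMF, 20% SDS); absorbance at 570 nm. IC50 taken from linear portion of curve as concentration cutting absorbance 50% versus control.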
(In general: Tetrazolium assays rely on reduction of a dye to a coloured formazan, in cell work by metabolically active cells.)

Another experiment relates to Jurkat. As to the kind of experiment: Cytotoxicity against human Jurkat cells assessed as reduction in cell viability by MTT assay. In kind it is cell-based. In a few lines: as §1
Experiment [1] in a line: Cytotoxicity against human NPC-TW01 cells assessed as reduction in cell viability by MTT assay. It counts as cell-based. In outline:
as §1

In experiment [2] the target is T1, Nuclear factor erythroid 2-related factor 2 (Homo sapiens) (UniProt Q16236).
T1 sequence (whole entry): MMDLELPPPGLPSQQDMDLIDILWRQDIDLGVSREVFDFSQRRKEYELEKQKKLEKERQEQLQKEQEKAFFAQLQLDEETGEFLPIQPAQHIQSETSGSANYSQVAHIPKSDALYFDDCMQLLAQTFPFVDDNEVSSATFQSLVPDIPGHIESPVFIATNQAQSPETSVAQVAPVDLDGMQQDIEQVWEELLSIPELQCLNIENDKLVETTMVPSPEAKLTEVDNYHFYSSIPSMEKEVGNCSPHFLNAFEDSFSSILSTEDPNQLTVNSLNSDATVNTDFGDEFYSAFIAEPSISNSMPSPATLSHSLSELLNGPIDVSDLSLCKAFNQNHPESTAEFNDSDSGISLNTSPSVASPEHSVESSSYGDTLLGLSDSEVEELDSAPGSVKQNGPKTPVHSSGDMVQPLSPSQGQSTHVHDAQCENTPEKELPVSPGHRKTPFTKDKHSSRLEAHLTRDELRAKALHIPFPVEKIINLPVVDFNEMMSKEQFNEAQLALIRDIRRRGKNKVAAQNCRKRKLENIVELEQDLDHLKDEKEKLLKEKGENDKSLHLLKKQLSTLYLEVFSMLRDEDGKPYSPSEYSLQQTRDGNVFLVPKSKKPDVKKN
As to the kind of experiment: Activation of Nrf2 in human NPC-TW01 or HONE1 cells expressing ARE-luciferase at 20 uM incubated for 16 hrs by luciferase reporter gene assay relative to untreated control. It counts as cell-based. A general note: A reporter such as luciferase makes a cellular process visible.

Experiment [3] concerns the target T1, Nuclear factor erythroid 2-related factor 2 (Homo sapiens). As to the kind of experiment: Induction of Nrf2 Ser40 phosphorylation in human NPC-TW01 cells expressing pGL4-9ARE incubated for 6 and 12 hrs by Western blot method. It counts as cell-based. In outline:
(§2)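 TW01-pGL4-9ARE cells treated and harvested at set times; lysed in NP-40 buffer with phosphatase/protease inhibitors, protein by BCA. 40 µg lysate on 10% SDS-PAGE, PVDF transfer, 5% BSA/TBS-Tween block; primary antibodies (p-Nrf2 Ser40, total Nrf2, actin) overnight at 4 °C, HRP secondary 1 h room temperature; imaged by chemiluminescence imager.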
On the technique in general: In western blotting, separated proteins are transferred to a membrane and probed.

Experiment [4] has the same target. As to the kind of experiment: Activation of Nrf2 in human NPC-TW01 or HONE1 cells expressing ARE-luciferase at 20 uM incubated for 16 hrs in presence of PKC signaling inhibitor staurosporine by luciferase reporter gene assay relative to untreated control. It counts as cell-based.
Experiment [5] has as its system NPC-TW01. As to the kind of experiment: Inhibition of H2O2-induced intracellular oxidative stress in human NPC-TW01 cells expressing pGL4-9ARE at 20 uM pre-treated for 6 hrs before H2O2 challenge for 16 hrs by DCFH-DA dye based flow cytometry. It counts as functional, cell-based. In outline: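 TW01-pGL4-9ARE cells, 1 × 10⁵ per well, grown overnight, pre-treated 20 µM for 6 h, then 500 µM H2O2 for 16 h. Stained with 20 µM DCFH-DA 30 min at 37 °C, resuspended in PBS, analysed by flow cytometry; geometric mean fluorescence reported, p < 0.05 versus H2O2 alone.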

The subject of experiment [6] is NPC-TW01. As to the kind of experiment: Effect on Nrf2 protein expression in human NPC-TW01 cells expressing pGL4-9ARE incubated for 6 and 12 hrs by Western blot method. It counts as functional, cell-based. In outline: as §2

The source made the active and inactive calls. The rule behind the calls is not given here.

In the case of `O/N=C(\COc1cccc2ccccc12)c1ccc(-c2ccccc2)cc1`, the IC50 (with NCI-H226; with Jurkat; in experiment [1]) was greater than 50 µM in each case. Also, the fold change (FC) in experiment [2] came to 1.19.

As for `O/N=C(\COc1ccc2ccccc2c1)c1ccc(F)c(F)c1`, the half-inhibitory concentration (IC50) worked out at 42.8 µM with NCI-H226, 44.6 µM in the experiment with Jurkat and 36.1 µM in experiment [1]. Moreover, the fold change (FC) in experiment [2] was 1.42.

With `C/C(COc1cccc2ccccc12)=N\O`, the IC50 (with NCI-H226; in the experiment with Jurkat; in experiment [1]) was greater than 50 µM throughout. Moreover, the fold change (FC) in experiment [2] came to 1.17.

For `O/N=C(\COc1ccc2ccccc2c1)c1ccc(Br)cc1`, the IC50 stood at 39.1 µM in the experiment with NCI-H226, 47.2 µM in the experiment with Jurkat and 27.9 µM in experiment [1]. Moreover, the fold change (FC) in experiment [2] was found to be 0.95.

As for `COc1ccc(/C(COc2ccc3ccccc3c2)=N/O)cc1`, the outcome in experiment [3] was Active. Besides, the outcome (in experiment [4]; in the experiment on NPC-TW01 [6]) was inactive. The IC50 in the experiment on NCI-H226 was greater than 50 µM; with Jurkat, 35.8 µM; in experiment [1], greater than 50 µM. Moreover, the inhibition result with NPC-TW01 [5] is “Active”. The fold change (FC) in experiment [2] was 1.65.

As to `COc1ccc(/C(COc2cccc3ccccc23)=N/O)cc1`, the IC50 with NCI-H226 was determined as 36.7 µM; in the experiment on Jurkat it was 31.8 µM; in experiment [1], 32.3 µM. Besides, the fold change (FC) in experiment [2] was 1.1.

Turning to `COc1ccc(OC)c(/C(COc2ccc3ccccc3c2)=N/O)c1`, the IC50 in the experiment on NCI-H226 was 8.6 µM; in the experiment on Jurkat, 10.1 µM; in experiment [1], 16.7 µM. In addition, the fold change (FC) in experiment [2] turned out to be 0.65.

In the case of `O/N=C(\COc1ccc2ccccc2c1)c1ccc(Cl)cc1`, the IC50 in the experiment with NCI-H226 was 34.9 µM; in the experiment with Jurkat, 37.3 µM; in experiment [1], 26 µM. Further, the fold change (FC) in experiment [2] amounted to 1.07.

As for `O/N=C(\COc1ccc2ccccc2c1)c1ccc(C(F)(F)F)cc1`, the values for the IC50 (in the experiment with NCI-H226; in the experiment with Jurkat; in experiment [1]) were 34.1 µM, 36.2 µM and 30.7 µM, respectively. The fold change (FC) in experiment [2] amounted to 1.05.

Consider `O/N=C(\COc1cccc2ccccc12)c1ccc(C(F)(F)F)cc1`, for which the IC50 is greater than 50 µM with NCI-H226, greater than 50 µM in the experiment on Jurkat and 46.4 µM in experiment [1]. The fold change (FC) in experiment [2] was 1.01.

Regarding `O/N=C(\COc1cccc2ccccc12)c1ccc(F)cc1`, the IC50 (in the experiment on NCI-H226; in the experiment on Jurkat; in experiment [1]) was greater than 50 µM throughout. Moreover, the fold change (FC) in experiment [2] was found to be 1.09.

Regarding `O/N=C(\COc1cccc2ccccc12)c1ccc(Br)cc1`, the IC50 (with NCI-H226; in the experiment with Jurkat; in experiment [1]) was greater than 50 µM throughout. Besides, the fold change (FC) in experiment [2] came out at 1.03.

Take `O/N=C(\COc1cccc2ccccc12)c1ccccc1`: the results for the IC50 (with NCI-H226; in the experiment on Jurkat; in experiment [1]) were 47.1 µM, greater than 50 µM and greater than 50 µM, respectively. Also, the fold change (FC) in experiment [2] was found to be 1.14.

Take `COc1ccc(OC)c(/C(COc2cccc3ccccc23)=N/O)c1`: the IC50 with NCI-H226 was 41.5 µM; in the experiment with Jurkat, greater than 50 µM; in experiment [1], 32.3 µM. Also, the fold change (FC) in experiment [2] came to 0.93.

Take `C/C(COc1ccc2ccccc2c1)=N\O`: the outcome in experiment [3] was Active. In addition, the result (in experiment [4]; in the experiment with NPC-TW01 [6]) was inactive. The IC50 (in the experiment with NCI-H226; with Jurkat; in experiment [1]) was greater than 50 µM each time. Further, in the experiment on NPC-TW01 [5], the inhibition result is “Active”. The fold change (FC) in experiment [2] worked out at 2.04.

With `O/N=C(\COc1cccc2ccccc12)c1ccc(F)c(F)c1`, the IC50 with NCI-H226 was greater than 50 µM; with Jurkat, 42.6 µM; in experiment [1], 36.8 µM. In addition, in experiment [2], the fold change (FC) was found to be 0.86.

In the case of `O/N=C(\COc1cccc2ccccc12)c1ccc(Cl)cc1`, the IC50 (in the experiment on NCI-H226; in the experiment with Jurkat; in experiment [1]) was greater than 50 µM each time. Further, the fold change (FC) in experiment [2] amounted to 1.

For `O/N=C(\COc1ccc2ccccc2c1)c1ccc2ccccc2c1`, the IC50 in the experiment on NCI-H226 was 37.1 µM; in the experiment with Jurkat, 24.3 µM; in experiment [1] it was greater than 50 µM. The fold change (FC) in experiment [2] turned out to be 1.36.

For the compound `O/N=C(\COc1ccc2ccccc2c1)c1ccc(-c2ccccc2)cc1`, the IC50 (in the experiment on NCI-H226; with Jurkat; in experiment [1]) was greater than 50 µM each time. For the same compound, the fold change (FC) in experiment [2] was 1.18.

`O/N=C(\COc1cccc2ccccc12)c1ccc2ccccc2c1`: the IC50 in the experiment with NCI-H226 is 38.9 µM; in the experiment on Jurkat it was greater than 50 µM; in experiment [1] it was 36.1 µM. Also, in experiment [2], the fold change (FC) came out at 1.25.

On to `O/N=C(\COc1ccc2ccccc2c1)c1ccc(F)cc1`, for which, in experiment [3], the result was Active. For the same compound, the outcome (in experiment [4]; in the experiment with NPC-TW01 [6]) was inactive. The IC50 (in the experiment on NCI-H226; in the experiment on Jurkat; in experiment [1]) was greater than 50 µM in each case. Further, in the experiment with NPC-TW01 [5], the inhibition entry is “Active”. For the same compound, in experiment [2], the fold change (FC) stood at 2.61.

For the compound `CC(C)(C)c1cc(O)ccc1O`, the fold change (FC) in experiment [2] turned out to be 1.77.

Consider `O/N=C(\COc1ccc2ccccc2c1)c1ccccc1`, for which the result in experiment [3] was Active. Also, the result (in experiment [4]; in the experiment on NPC-TW01 [6]) was inactive. The IC50 (in the experiment on NCI-H226; in the experiment on Jurkat; in experiment [1]) was greater than 50 µM in each case. Besides, the inhibition result in the experiment on NPC-TW01 [5] was “Active”. For the same compound, in experiment [2], the fold change (FC) was determined as 3.49.

Source of the values: ChEMBL document CHEMBL3585270, “Discovery of oxime-bearing naphthalene derivatives as a novel structural type of Nrf2 activators” (Bioorg Med Chem, 2015).
